# Laboratory results: ChEMBL document CHEMBL1131435, “Biphenylsulfonamide endothelin antagonists: structure-activity relationships of a series of mono- and disubstituted analogues and pharmacology of the orally active endothelin antagonist 2'-amino-N- (3,4-dimethyl-5-isoxazolyl)-4'-(2-methylpropyl)[1, 1'-biphenyl]-2-sulfonamide (BMS-187308)” (J Med Chem, 1998)
# Molecular target: T1, Endothelin-1 receptor (Rattus norvegicus, UniProt P26684)
# T1 sequence (P26684 whole entry): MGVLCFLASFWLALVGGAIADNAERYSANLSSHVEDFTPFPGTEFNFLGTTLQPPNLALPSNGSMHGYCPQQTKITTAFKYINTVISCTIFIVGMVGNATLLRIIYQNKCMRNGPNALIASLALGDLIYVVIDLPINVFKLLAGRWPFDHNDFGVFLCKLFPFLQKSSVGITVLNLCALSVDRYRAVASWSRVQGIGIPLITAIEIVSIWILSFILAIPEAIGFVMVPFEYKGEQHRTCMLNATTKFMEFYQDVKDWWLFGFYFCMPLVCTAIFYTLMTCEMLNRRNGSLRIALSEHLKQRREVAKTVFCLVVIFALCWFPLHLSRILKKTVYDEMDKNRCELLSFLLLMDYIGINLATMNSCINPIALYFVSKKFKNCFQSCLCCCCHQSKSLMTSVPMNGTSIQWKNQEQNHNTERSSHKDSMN
# Assay: Ability to inhibit binding of [125I]ET1 to membranes prepared from A10 rat thoracic aorta smooth muscle (Endothelin A receptor) was determined by radioligand binding assay
# Type: tissue-based
# Outline: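 Competition binding of [125I]ET-1 to membranes prepared from A10 rat thoracic aorta smooth muscle cells (ET_A). Data were fitted iteratively to a one- or two-site binding model, and Ki was calculated from the IC50. Values are reported as Ki ± SE.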
row,Ki [µM],SMILES
1,8,Cc1noc(NS(=O)(=O)c2ccccc2Br)c1C

# Molecular target: Endothelin-1 receptor (Rattus norvegicus)
# Assay: Ability to inhibit Endothelin A receptor induced contractions in rabbit carotid artery rings (ETA) was determined in an in vitro functional assay.
row,Ki [µM],SMILES
1,0.82,Cc1noc(NS(=O)(=O)c2ccccc2-c2ccccn2)c1C
2,8.8,Cc1noc(NS(=O)(=O)c2ccccc2-c2ncccn2)c1C

# Molecular target: Endothelin receptor type B (Rattus norvegicus) (UniProt P21451)
# Sequence (P21451 whole entry, looked up): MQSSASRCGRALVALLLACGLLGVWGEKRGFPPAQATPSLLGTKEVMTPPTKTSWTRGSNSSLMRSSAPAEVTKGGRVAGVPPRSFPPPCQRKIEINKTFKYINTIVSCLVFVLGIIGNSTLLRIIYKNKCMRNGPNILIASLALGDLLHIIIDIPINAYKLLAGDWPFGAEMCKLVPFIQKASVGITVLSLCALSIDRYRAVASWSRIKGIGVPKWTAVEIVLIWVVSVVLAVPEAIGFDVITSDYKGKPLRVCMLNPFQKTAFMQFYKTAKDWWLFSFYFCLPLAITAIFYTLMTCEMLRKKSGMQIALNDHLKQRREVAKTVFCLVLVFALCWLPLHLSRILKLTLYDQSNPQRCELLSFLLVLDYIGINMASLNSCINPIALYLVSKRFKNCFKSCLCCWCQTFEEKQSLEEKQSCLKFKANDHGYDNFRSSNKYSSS
# Assay: Inhibition of [125I]ET-1 binding to rat cerebellum membranes (Endothelin B receptor) was determined in a radioligand binding assay.
row,Ki [µM],SMILES
1,> 200,Cc1noc(NS(=O)(=O)c2ccccc2-c2cccs2)c1C
2,> 200,Cc1noc(NS(=O)(=O)c2ccccc2-c2ccsc2)c1C
3,> 200,Cc1noc(NS(=O)(=O)c2ccccc2-c2cccnc2)c1C

# The remaining lines, values behind:
row,SMILES,Ki [µM]
1,Cc1noc(NS(=O)(=O)c2ccccc2-c2cc3ccccc3[nH]2)c1C,66
2,Cc1noc(NS(=O)(=O)c2ccccc2-c2c[nH]c3ccccc23)c1C,> 200
3,Cc1noc(NS(=O)(=O)c2ccccc2-c2ncccn2)c1C,> 200
